Measurements taken from ChEMBL document CHEMBL1135435, “Synthesis and pharmacological evaluation of 5-(4-biphenyl)-3-methyl-4-phenyl-1,2,4-triazole derivatives as a novel class of selective antagonists for the human vasopressin V(1A) receptor” (J Med Chem, 2002).

Biological target: Vasopressin V2 receptor (Homo sapiens, UniProt P30518)
Experiment: Binding affinity at cloned human Vasopressin V2 receptor stably expressed in CHO cells, using [3H]AVP as radioligand
Type: cell-based
In short: (§1)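 Membranes from CHO cells stably expressing cloned human receptor; [3H]AVP (0.5-1.0 nM) with graded test concentrations in 50 mM Tris-HCl pH 7.4, 10 mM MgCl2, 0.1% BSA, 60 min at 25 °C. Stopped with ice-cold Tris buffer, rapid GF/B filtration, scintillation counting. Nonspecific binding with 1 μM unlabeled AVP. Ki = IC50/(1+[L]/Kd); Kd from Scatchard: 0.39 nM (V1A), 1.21 nM (V2).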

Vasopressin V2 receptor (Homo sapiens, UniProt P30518), sequence (P30518 whole entry): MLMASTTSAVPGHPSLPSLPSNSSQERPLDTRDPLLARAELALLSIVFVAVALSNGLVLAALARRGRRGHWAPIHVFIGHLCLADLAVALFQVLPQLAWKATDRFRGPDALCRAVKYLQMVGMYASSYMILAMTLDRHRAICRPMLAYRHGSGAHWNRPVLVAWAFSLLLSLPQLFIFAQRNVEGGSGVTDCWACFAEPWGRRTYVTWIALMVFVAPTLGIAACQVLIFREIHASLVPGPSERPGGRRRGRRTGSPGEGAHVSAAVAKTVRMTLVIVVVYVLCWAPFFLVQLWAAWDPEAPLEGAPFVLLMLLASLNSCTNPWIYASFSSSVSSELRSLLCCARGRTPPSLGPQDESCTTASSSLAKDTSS

SMILES	Ki
Cc1nnc(-c2ccc(-c3ccccc3)cc2)n1-c1ccccc1OCCCCCCN1CCCCC1	6930 nM
Cc1cccc(OCc2ccc(C(=O)N3CCC(N4CCCCC4)CC3)cc2)c1-n1c(C)nnc1-c1ccc(-c2ccccc2)cc1	1920 nM
Cc1nnc(-c2ccc(-c3ccccc3)cc2)n1-c1ccccc1OCCCCCCCCCCN1CCN(C)CC1	14300 nM
Cc1nnc(-c2ccc(-c3ccccc3)cc2)n1-c1ccccc1OCCCCCCCCN1CCN(C)CC1	8890 nM
COc1ccc(S(=O)(=O)N2c3ccc(Cl)cc3[C@](O)(c3ccccc3Cl)[C@@H]2C(=O)N2CCC[C@H]2C(N)=O)cc1OC [RELCOVAPTAN]	178 nM
Cc1nnc(-c2ccc(-c3ccccc3)cc2)n1-c1ccccc1OCCCCCCn1ccnc1	11100 nM
Cc1nnc(-c2ccc(-c3ccccc3)cc2)n1-c1ccccc1OCCCCC1CCNCC1	4430 nM
Cc1nnc(-c2ccc(-c3ccccc3)cc2)n1-c1ccccc1OCc1ccc(C(=O)N2CCN(C)CC2)cc1	585 nM
Cc1nnc(-c2ccc(-c3ccccc3)cc2)n1-c1ccccc1OCCCC1CCNCC1	7370 nM
Cc1nnc(-c2ccc(-c3ccccc3)cc2)n1-c1ccccc1OCCCCCCN1CCN(C)CC1	1780 nM
Cc1nnc(-c2ccc(-c3ccccc3)cc2)n1-c1ccccc1OCCCCCCCN1CCN(C)CC1	2470 nM
Cc1nnc(-c2ccc(-c3ccccc3)cc2)n1-c1ccccc1OCCCCCC(=O)N1CCN(C)CC1	6650 nM
Cc1nnc(-c2ccc(-c3ccccc3)cc2)n1-c1ccccc1OCCCCCN1CCN(C)CC1	4850 nM
Cc1nnc(-c2ccc(-c3ccccc3)cc2)n1-c1ccccc1OCCC1CCNCC1	8170 nM
Cc1nnc(-c2ccc(-c3ccccc3)cc2)n1-c1ccccc1OCCCCCCN1CCC(N2CCCCC2)CC1	979 nM
Cc1nnc(-c2ccc(-c3ccccc3)cc2)n1-c1ccccc1OCCCCN1CCN(C)CC1	10200 nM
COc1ccccc1-n1c(C)nnc1-c1ccc(-c2ccccc2)cc1	2460 nM
Cc1cccc(OCc2ccc(C(=O)N3CCN(C)CC3)cc2)c1-n1c(C)nnc1-c1ccc(-c2ccccc2)cc1	8520 nM
Cc1nnc(-c2ccc(-c3ccccc3)cc2)n1-c1ccccc1OCCCN1CCN(C)CC1	10200 nM
CN(C)C1CCN(C(=O)/C=C2/c3ccccc3N(C(=O)c3ccc(NC(=O)c4ccccc4-c4ccccc4)cc3)CCC2(F)F)CC1	1.19 nM
CC(=O)NCCCOc1ccc(C(=O)N2CCC(N3C(=O)CCc4ccccc43)CC2)cc1	> 10000 nM
Cc1cccc(OCCCCCCN2CCN(C)CC2)c1-n1c(C)nnc1-c1ccc(-c2ccccc2)cc1	14400 nM

Tested on: not listed separately
Experiment: Selectivity ratio of affinity at human Vasopressin V2 receptor to that of human Vasopressin V1a receptor.
In short: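 Ratio of hV2 Ki to hV1A Ki, each from [3H]AVP displacement on membranes of CHO cells stably expressing the cloned human receptor (60 min, 25 °C, filtration read-out; Ki via Cheng–Prusoff using Scatchard Kd).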

SMILES	Ratio
Cc1nnc(-c2ccc(-c3ccccc3)cc2)n1-c1ccccc1OCCCCCCN1CCCCC1	500
Cc1cccc(OCc2ccc(C(=O)N3CCC(N4CCCCC4)CC3)cc2)c1-n1c(C)nnc1-c1ccc(-c2ccccc2)cc1	1900
Cc1nnc(-c2ccc(-c3ccccc3)cc2)n1-c1ccccc1OCCCCCCCCCCN1CCN(C)CC1	360
Cc1nnc(-c2ccc(-c3ccccc3)cc2)n1-c1ccccc1OCCCCCCCCN1CCN(C)CC1	670
Cc1nnc(-c2ccc(-c3ccccc3)cc2)n1-c1ccccc1OCCCCCCn1ccnc1	1200
Cc1nnc(-c2ccc(-c3ccccc3)cc2)n1-c1ccccc1OCCCCC1CCNCC1	2100
Cc1nnc(-c2ccc(-c3ccccc3)cc2)n1-c1ccccc1OCc1ccc(C(=O)N2CCN(C)CC2)cc1	190
Cc1nnc(-c2ccc(-c3ccccc3)cc2)n1-c1ccccc1OCCCC1CCNCC1	940
Cc1nnc(-c2ccc(-c3ccccc3)cc2)n1-c1ccccc1OCCCCCCN1CCN(C)CC1	1700
Cc1nnc(-c2ccc(-c3ccccc3)cc2)n1-c1ccccc1OCCCCCCCN1CCN(C)CC1	550
Cc1nnc(-c2ccc(-c3ccccc3)cc2)n1-c1ccccc1OCCCCCC(=O)N1CCN(C)CC1	730
Cc1nnc(-c2ccc(-c3ccccc3)cc2)n1-c1ccccc1OCCCCCN1CCN(C)CC1	1200
Cc1nnc(-c2ccc(-c3ccccc3)cc2)n1-c1ccccc1OCCC1CCNCC1	150
Cc1nnc(-c2ccc(-c3ccccc3)cc2)n1-c1ccccc1OCCCCCCN1CCC(N2CCCCC2)CC1	930
Cc1nnc(-c2ccc(-c3ccccc3)cc2)n1-c1ccccc1OCCCCN1CCN(C)CC1	360
COc1ccccc1-n1c(C)nnc1-c1ccc(-c2ccccc2)cc1	21
Cc1cccc(OCc2ccc(C(=O)N3CCN(C)CC3)cc2)c1-n1c(C)nnc1-c1ccc(-c2ccccc2)cc1	1100
Cc1nnc(-c2ccc(-c3ccccc3)cc2)n1-c1ccccc1OCCCN1CCN(C)CC1	270
CN(C)C1CCN(C(=O)/C=C2/c3ccccc3N(C(=O)c3ccc(NC(=O)c4ccccc4-c4ccccc4)cc3)CCC2(F)F)CC1	1.9
Cc1cccc(OCCCCCCN2CCN(C)CC2)c1-n1c(C)nnc1-c1ccc(-c2ccccc2)cc1	9900

Biological target: Vasopressin V2 receptor (Rattus norvegicus, UniProt Q00788)
Sequence (Q00788 whole entry): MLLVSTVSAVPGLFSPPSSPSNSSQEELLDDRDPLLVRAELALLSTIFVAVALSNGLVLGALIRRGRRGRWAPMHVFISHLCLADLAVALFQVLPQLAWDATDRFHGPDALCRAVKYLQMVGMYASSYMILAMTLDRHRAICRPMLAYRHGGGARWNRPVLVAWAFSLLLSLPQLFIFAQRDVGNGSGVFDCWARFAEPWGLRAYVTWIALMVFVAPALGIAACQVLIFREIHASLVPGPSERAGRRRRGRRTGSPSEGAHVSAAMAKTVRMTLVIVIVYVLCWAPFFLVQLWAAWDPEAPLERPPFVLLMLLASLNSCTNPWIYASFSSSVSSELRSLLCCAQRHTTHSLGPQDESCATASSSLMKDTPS
Experiment: Binding affinity at Vasopressin V2 receptor, performed using [3H]AVP on rat kidney
In short: (§2)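 [3H]AVP binding on plasma membranes prepared from rat liver (V1A) or rat kidney (V2). Ki from four to six independent experiments in duplicate, mean ± SEM; selectivity expressed as V2/V1A Ki ratio.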

SMILES	Ki
Cc1cccc(OCc2ccc(C(=O)N3CCC(N4CCCCC4)CC3)cc2)c1-n1c(C)nnc1-c1ccc(-c2ccccc2)cc1	1840 nM
COc1ccc(S(=O)(=O)N2c3ccc(Cl)cc3[C@](O)(c3ccccc3Cl)[C@@H]2C(=O)N2CCC[C@H]2C(N)=O)cc1OC [RELCOVAPTAN]	285 nM
Cc1nnc(-c2ccc(-c3ccccc3)cc2)n1-c1ccccc1OCc1ccc(C(=O)N2CCN(C)CC2)cc1	364 nM
Cc1nnc(-c2ccc(-c3ccccc3)cc2)n1-c1ccccc1OCCCCCCN1CCN(C)CC1	1240 nM
Cc1nnc(-c2ccc(-c3ccccc3)cc2)n1-c1ccccc1OCCCCCCN1CCC(N2CCCCC2)CC1	1010 nM
CN(C)C1CCN(C(=O)/C=C2/c3ccccc3N(C(=O)c3ccc(NC(=O)c4ccccc4-c4ccccc4)cc3)CCC2(F)F)CC1	0.77 nM
CC(=O)NCCCOc1ccc(C(=O)N2CCC(N3C(=O)CCc4ccccc43)CC2)cc1	> 10000 nM
Cc1cccc(OCCCCCCN2CCN(C)CC2)c1-n1c(C)nnc1-c1ccc(-c2ccccc2)cc1	11700 nM

Biological target: Vasopressin V2 receptor (Rattus norvegicus) (UniProt Q00788)
Sequence (Q00788 whole entry): as above
Experiment: Selectivity ratio (Ki) of affinity at rat Vasopressin V2 receptor to that of rat Vasopressin V1a receptor
In short: as §2

SMILES	Ratio
Cc1cccc(OCc2ccc(C(=O)N3CCC(N4CCCCC4)CC3)cc2)c1-n1c(C)nnc1-c1ccc(-c2ccccc2)cc1	57
Cc1nnc(-c2ccc(-c3ccccc3)cc2)n1-c1ccccc1OCc1ccc(C(=O)N2CCN(C)CC2)cc1	5.8
Cc1nnc(-c2ccc(-c3ccccc3)cc2)n1-c1ccccc1OCCCCCCN1CCN(C)CC1	72
Cc1nnc(-c2ccc(-c3ccccc3)cc2)n1-c1ccccc1OCCCCCCN1CCC(N2CCCCC2)CC1	100
CN(C)C1CCN(C(=O)/C=C2/c3ccccc3N(C(=O)c3ccc(NC(=O)c4ccccc4-c4ccccc4)cc3)CCC2(F)F)CC1	4.8
CC(=O)NCCCOc1ccc(C(=O)N2CCC(N3C(=O)CCc4ccccc43)CC2)cc1	> 430
Cc1cccc(OCCCCCCN2CCN(C)CC2)c1-n1c(C)nnc1-c1ccc(-c2ccccc2)cc1	110

Biological target: Vasopressin V1a receptor (Rattus norvegicus, UniProt P30560)
Sequence (P30560 whole entry): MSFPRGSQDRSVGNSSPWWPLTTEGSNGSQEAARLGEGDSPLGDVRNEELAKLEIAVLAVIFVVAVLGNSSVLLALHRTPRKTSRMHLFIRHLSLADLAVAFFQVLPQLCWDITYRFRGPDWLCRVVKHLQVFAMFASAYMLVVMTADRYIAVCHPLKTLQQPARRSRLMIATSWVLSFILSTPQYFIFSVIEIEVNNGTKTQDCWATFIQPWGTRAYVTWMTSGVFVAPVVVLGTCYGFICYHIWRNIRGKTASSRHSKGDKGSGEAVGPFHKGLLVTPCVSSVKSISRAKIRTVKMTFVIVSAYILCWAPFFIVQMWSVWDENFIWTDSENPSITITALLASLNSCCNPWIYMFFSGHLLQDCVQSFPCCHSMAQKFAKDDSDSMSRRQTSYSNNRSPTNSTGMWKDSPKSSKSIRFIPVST
Experiment: Binding affinity at Vasopressin V1a receptor, performed using [3H]AVP on rat liver
In short: as §2

SMILES	Ki
Cc1cccc(OCc2ccc(C(=O)N3CCC(N4CCCCC4)CC3)cc2)c1-n1c(C)nnc1-c1ccc(-c2ccccc2)cc1	32.4 nM
Cc1nnc(-c2ccc(-c3ccccc3)cc2)n1-c1ccccc1OCc1ccc(C(=O)N2CCN(C)CC2)cc1	62.7 nM
Cc1nnc(-c2ccc(-c3ccccc3)cc2)n1-c1ccccc1OCCCCCCN1CCN(C)CC1	17.3 nM
Cc1nnc(-c2ccc(-c3ccccc3)cc2)n1-c1ccccc1OCCCCCCN1CCC(N2CCCCC2)CC1	9.69 nM
CN(C)C1CCN(C(=O)/C=C2/c3ccccc3N(C(=O)c3ccc(NC(=O)c4ccccc4-c4ccccc4)cc3)CCC2(F)F)CC1	0.16 nM
Cc1cccc(OCCCCCCN2CCN(C)CC2)c1-n1c(C)nnc1-c1ccc(-c2ccccc2)cc1	102 nM

Biological target: Vasopressin V1a receptor (Homo sapiens, UniProt P37288)
Sequence (P37288 whole entry): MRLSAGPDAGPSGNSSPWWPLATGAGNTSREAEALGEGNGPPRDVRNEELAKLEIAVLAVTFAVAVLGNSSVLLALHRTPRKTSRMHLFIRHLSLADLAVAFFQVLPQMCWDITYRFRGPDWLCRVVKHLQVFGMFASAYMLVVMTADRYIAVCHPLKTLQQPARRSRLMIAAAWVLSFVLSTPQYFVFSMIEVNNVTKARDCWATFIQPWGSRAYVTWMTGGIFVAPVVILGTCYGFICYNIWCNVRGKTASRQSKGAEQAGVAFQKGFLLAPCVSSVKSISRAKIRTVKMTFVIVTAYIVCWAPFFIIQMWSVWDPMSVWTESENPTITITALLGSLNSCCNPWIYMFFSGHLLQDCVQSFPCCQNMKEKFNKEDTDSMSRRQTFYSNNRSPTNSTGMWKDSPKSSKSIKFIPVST
Experiment: Binding affinity at cloned human Vasopressin V1a receptor stably expressed in CHO cells, using [3H]AVP as radioligand
Type: cell-based
In short: as §1, with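 “AVP.” for “AVP. Ki = IC50/(1+[L]/Kd); Kd from Scatchard: 0.39 nM (V1A), 1.21 nM (V2).”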

SMILES	Ki
Cc1nnc(-c2ccc(-c3ccccc3)cc2)n1-c1ccccc1OCCCCCCN1CCCCC1	13.9 nM
Cc1cccc(OCc2ccc(C(=O)N3CCC(N4CCCCC4)CC3)cc2)c1-n1c(C)nnc1-c1ccc(-c2ccccc2)cc1	1.01 nM
Cc1nnc(-c2ccc(-c3ccccc3)cc2)n1-c1ccccc1OCCCCCCCCCCN1CCN(C)CC1	39.4 nM
Cc1nnc(-c2ccc(-c3ccccc3)cc2)n1-c1ccccc1OCCCCCCCCN1CCN(C)CC1	13.2 nM
Cc1nnc(-c2ccc(-c3ccccc3)cc2)n1-c1ccccc1OCCCCCCn1ccnc1	9.06 nM
Cc1nnc(-c2ccc(-c3ccccc3)cc2)n1-c1ccccc1OCCCCC1CCNCC1	2.12 nM
Cc1nnc(-c2ccc(-c3ccccc3)cc2)n1-c1ccccc1OCc1ccc(C(=O)N2CCN(C)CC2)cc1	3.03 nM
Cc1nnc(-c2ccc(-c3ccccc3)cc2)n1-c1ccccc1OCCCC1CCNCC1	7.84 nM
Cc1nnc(-c2ccc(-c3ccccc3)cc2)n1-c1ccccc1OCCCCCCN1CCN(C)CC1	1.04 nM
Cc1nnc(-c2ccc(-c3ccccc3)cc2)n1-c1ccccc1OCCCCCCCN1CCN(C)CC1	4.5 nM
Cc1nnc(-c2ccc(-c3ccccc3)cc2)n1-c1ccccc1OCCCCCC(=O)N1CCN(C)CC1	9.16 nM
Cc1nnc(-c2ccc(-c3ccccc3)cc2)n1-c1cccc(OCCCCCCN2CCN(C)CC2)c1	214 nM
Cc1nnc(-c2ccc(-c3ccccc3)cc2)n1-c1ccc(OCCCCCCN2CCN(C)CC2)cc1	> 10000 nM
Cc1nnc(-c2ccc(-c3ccccc3)cc2)n1-c1ccccc1OCCCCCN1CCN(C)CC1	4.09 nM
Cc1nnc(-c2ccc(-c3ccccc3)cc2)n1-c1ccccc1OCCC1CCNCC1	55.5 nM
Cc1nnc(-c2ccc(-c3ccccc3)cc2)n1-c1ccccc1OCCCCCCN1CCC(N2CCCCC2)CC1	1.05 nM
Cc1nnc(-c2ccc(-c3ccccc3)cc2)n1-c1ccccc1OCCCCN1CCN(C)CC1	29.1 nM
COc1ccccc1-n1c(C)nnc1-c1ccc(-c2ccccc2)cc1	120 nM
Cc1cccc(OCc2ccc(C(=O)N3CCN(C)CC3)cc2)c1-n1c(C)nnc1-c1ccc(-c2ccccc2)cc1	8.09 nM
Cc1nnc(-c2ccc(-c3ccccc3)cc2)n1-c1ccccc1OCCCN1CCN(C)CC1	38.3 nM
CN(C)C1CCN(C(=O)/C=C2/c3ccccc3N(C(=O)c3ccc(NC(=O)c4ccccc4-c4ccccc4)cc3)CCC2(F)F)CC1	0.62 nM
CC(=O)NCCCOc1ccc(C(=O)N2CCC(N3C(=O)CCc4ccccc43)CC2)cc1	> 10000 nM
Cc1cccc(OCCCCCCN2CCN(C)CC2)c1-n1c(C)nnc1-c1ccc(-c2ccccc2)cc1	1.46 nM
